Biological target: T1, Pancreatic triacylglycerol lipase (Sus scrofa, UniProt P00591)
T1 sequence (P00591 whole entry): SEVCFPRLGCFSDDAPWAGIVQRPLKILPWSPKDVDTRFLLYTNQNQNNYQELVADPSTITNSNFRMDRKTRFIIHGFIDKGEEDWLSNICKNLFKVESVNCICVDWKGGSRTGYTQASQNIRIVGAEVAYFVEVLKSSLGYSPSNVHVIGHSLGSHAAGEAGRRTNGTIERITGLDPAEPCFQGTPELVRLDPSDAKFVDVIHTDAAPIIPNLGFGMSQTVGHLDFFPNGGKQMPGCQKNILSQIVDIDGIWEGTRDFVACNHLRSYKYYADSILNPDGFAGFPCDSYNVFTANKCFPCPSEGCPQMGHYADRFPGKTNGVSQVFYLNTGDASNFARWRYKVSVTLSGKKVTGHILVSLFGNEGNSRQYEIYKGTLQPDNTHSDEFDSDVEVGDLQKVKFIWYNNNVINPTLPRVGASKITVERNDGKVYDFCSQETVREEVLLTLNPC
Assay: Inhibition of porcine pancreatic lipase preincubated for 10 mins followed by 4-MUO addition and measured at 60 sec interval for 40 mins by multi plate micro plate reader
Method in brief: (§1)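 Porcine pancreatic lipase (type II) at 0.01 mg/mL final in 0.1 M citrate phosphate buffer pH 7.4 with inhibitor at various concentrations, vortexed, preincubated 10 min at 37 °C. Reaction started with 4-MUO, and fluorescence of released 4-MU read on a microplate reader. IC50 obtained by nonlinear regression; mean ± SD of triplicates.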

Row | SMILES | IC50 [µM]
1 | O=C1/C(=C/c2ccccc2Br)Cc2ccc(O)cc21 | 28.9
2 | COc1cc(/C=C2\Cc3ccc(N4CCCCC4)cc3C2=O)ccc1O | 3.32
3 | O=C1/C(=C/c2ccccc2Cl)Cc2ccc(O)cc21 | > 100
4 | O=C1/C(=C/c2ccc(F)cc2)Cc2ccc(O)cc21 | 32.7
5 | COc1cc(/C=C2\Cc3ccc(N4CCCC4)cc3C2=O)ccc1O | 3.5
6 | COc1cc(/C=C2\Cc3ccc(O)cc3C2=O)cc(OC)c1OC | 14.8
7 | COc1ccc2c(c1)C(=O)/C(=C/c1ccc(O)c(OC)c1)C2 | 37.1
8 | O=C1/C(=C/c2ccccc2F)Cc2ccc(O)cc21 | > 100
9 | C=CCCCCCCCCNc1ccc2c(c1)C(=O)/C(=C/c1ccc(O)c(OC)c1)C2 | 84.1
10 | COc1cc(/C=C2\Cc3ccccc3C2=O)ccc1O | 6.94
11 | C=CCCCCNc1ccc2c(c1)C(=O)/C(=C/c1ccc(O)c(OC)c1)C2 | 25.1
12 | O=C1/C(=C/c2ccc(O)cc2)Cc2ccc(O)cc21 | > 100
13 | COc1cc(/C=C2\Cc3ccc(N)cc3C2=O)ccc1O | 12.4
14 | COc1cc(/C=C2\Cc3ccc(OC(C)C)cc3C2=O)ccc1O | 8.61
15 | O=C1/C(=C/c2ccc(Br)cc2)Cc2ccc(O)cc21 | 75.6
16 | O=C(/C=C/c1ccccc1)c1ccccc1 [CHALCONE] | 84.4

Row | SMILES | IC50 [µM]
17 | O=C1/C(=C/c2ccc(O)cc2)Cc2ccccc21 | 14.9
18 | COc1cc(OC)c(OC)cc1/C=C1\Cc2ccc(O)cc2C1=O | 35
19 | O=C1/C(=C/c2ccc(Cl)c(Cl)c2)Cc2ccc(O)cc21 | 75.4
20 | COc1cc(/C=C2\Cc3ccc(NCCC(C)CCCC(C)C)cc3C2=O)ccc1O (stereo unspecified) | 2.52
21 | COc1cc(/C=C2\Cc3ccc(N(CCC(C)CCCC(C)C)CCC(C)CCCC(C)C)cc3C2=O)ccc1O (stereo unspecified) | 0.83
22 | CCN(CC)c1ccc2c(c1)C(=O)/C(=C/c1ccc(O)c(OC)c1)C2 | 1.69
23 | C=CCCCCN(CCCCC=C)c1ccc2c(c1)C(=O)/C(=C/c1ccc(O)c(OC)c1)C2 | 2.09
24 | COc1ccc(/C=C2\Cc3ccc(O)cc3C2=O)c(OC)c1 | 24.8
25 | CCCOc1ccc2c(c1)C(=O)/C(=C/c1ccc(O)c(OC)c1)C2 | 2.54
26 | C=CCCCCCCCCN(CCCCCCCCC=C)c1ccc2c(c1)C(=O)/C(=C/c1ccc(O)c(OC)c1)C2 | 0.58
27 | O=C1/C(=C/c2cccc(Br)c2)Cc2ccc(O)cc21 | 14.8
28 | COc1cc(OC)c(/C=C2\Cc3ccc(O)cc3C2=O)c(OC)c1 | 20.7
29 | COc1cc(/C=C2\Cc3ccc(NCCCCCCCCCCCCO)cc3C2=O)ccc1O | 0.68
30 | COc1cc(/C=C2\Cc3ccc(N(CCCCCCCCCCCCO)CCCCCCCCCCCCO)cc3C2=O)ccc1O | 0.33
31 | COc1cc(/C=C2\Cc3ccc(O)cc3C2=O)ccc1O | 10.4

System: not listed separately
Assay: Metabolic stability in human liver microsomes assessed as half life in Phase II metabolic system at 10 uM measured by LC-UV method
Type: ADME, Microsome
Method in brief: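 Phase II system of human liver preparations, compound at 10 μM final. Remaining compound measured by UFLC-UV on an ODS column (2.1 × 150 mm, 2.2 μm) at 40 °C and 0.4 mL/min, with an acetonitrile / water (0.2% formic acid) gradient, detection at 370 nm. Half-life reported.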

Row | SMILES | half-life at 10 µM [h]
32 | O=c1ccc2ccc(O)cc2o1 [UMBELLIFERONE] | 0.258
33 | COc1cc(/C=C2\Cc3ccc(N(CCCCCCCCCCCCO)CCCCCCCCCCCCO)cc3C2=O)ccc1O | 1.95

System: not listed separately
Assay: Metabolic stability in artificial intestinal fluids assessed as half life at 100 uM by LC-UV method
Method in brief: (§2)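 Artificial gastric or intestinal fluid (800 μL) prewarmed 3 min at 37 °C, then compound added to 100 μM final. Aliquots taken at 0, 0.5, 1, 2 and 4 h and quenched with equal volume of ice-cold acetonitrile. Half-life derived from remaining compound.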

Row | SMILES | T1/2 [h]
34 | COc1cc(/C=C2\Cc3ccc(N(CCCCCCCCCCCCO)CCCCCCCCCCCCO)cc3C2=O)ccc1O | > 4

Biological target: T1, Pancreatic triacylglycerol lipase
Assay: Mixed type inhibition of porcine pancreatic lipase using 4MUO as substrate by Lineweaver-Burk plot analysis
Method in brief: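 Kinetics of porcine pancreatic lipase with varied 4-MUO concentrations and increasing inhibitor doses, otherwise as in the standard assay (0.01 mg/mL enzyme, citrate phosphate pH 7.4, 37 °C, 4-MU fluorescence read-out). Inhibition mode and Ki taken from inhibition kinetic plots and Lineweaver-Burk plots, with a secondary plot of slopes. Nonlinear regression; mean ± SD of triplicates.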

Row | SMILES | Ki [µM]
35 | COc1cc(/C=C2\Cc3ccc(N(CCCCCCCCCCCCO)CCCCCCCCCCCCO)cc3C2=O)ccc1O | 0.12

System: not listed separately
Assay: Metabolic stability in artificial gastrointestinal fluids assessed as half life at 100 uM by LC-UV method
Method in brief: as §2

Row | SMILES | T1/2 [h]
36 | COc1cc(/C=C2\Cc3ccc(N(CCCCCCCCCCCCO)CCCCCCCCCCCCO)cc3C2=O)ccc1O | 3.89

Biological target: not listed separately
Assay: Inhibition of porcine pancreatic lipase type 2
Parameters: species or system Sus scrofa
Method in brief: as §1

Row | SMILES | IC50 [µM]
37 | CC(C)=CCc1c(O)ccc(C(=O)/C=C/c2ccc(O)cc2O)c1O [MORACHALCONE A] | 6.2
38 | O=C1/C(=C/c2ccccc2)Cc2ccccc21 | 22.5
39 | CC(C)=CCc1c(O)ccc(C(=O)/C=C/c2ccc(O)cc2)c1O [ISOBAVACHALCONE] | 3.3
40 | CC(C)=CCc1cc(C(=O)/C=C/c2ccc(O)cc2)c(O)cc1O [BROUSSOCHALCONE B] | 5.7

System: not listed separately
Assay: Metabolic stability in human liver microsomes assessed as half life in Phase I metabolic system at 10 uM measured by LC-UV method
Type: ADME, Microsome
Method in brief: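 Phase I incubation with human liver preparations, compound or testosterone control at 10 μM final. Remaining compound quantified by LC-UV (ODS column, 40 °C, acetonitrile/0.2% formic acid water gradient, 0.4 mL/min, detection 370 nm) to give in vitro half-life.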

Row | SMILES | half-life at 10 µM [h]
41 | COc1cc(/C=C2\Cc3ccc(N(CCCCCCCCCCCCO)CCCCCCCCCCCCO)cc3C2=O)ccc1O | 3.68

From ChEMBL document CHEMBL4680290, “Design, synthesis and biological evaluation of novel chalcone-like compounds as potent and reversible pancreatic lipase inhibitors” (Bioorg Med Chem, 2021)
